Laboratory results reported in ChEMBL document CHEMBL1140036, “Novel glucagon receptor antagonists with improved selectivity over the glucose-dependent insulinotropic polypeptide receptor” (J Med Chem, 2008).
Activity calls are given as the source filed them. The rule behind the calls is not given here.

Tests used:
Glucagon receptor [1] = molecular target: Glucagon receptor (Homo sapiens, UniProt P47871); assay: Binding affinity to human cloned GluR expressed in BHK cells; assay type: cell-based
Procedure, shortened: (§1)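 Competitive binding on purified plasma membranes from BHK cells expressing the cloned human receptor (glucagon, GIP or GLP-1 receptor). The glucagon receptor protocol follows earlier published work, and the GIP and GLP-1 assays were done the same way.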

[2] = molecular target: T1, Gastric inhibitory polypeptide receptor (Homo sapiens, UniProt P48546); assay: Binding affinity to human cloned GIPR expressed in BHK cells; assay type: cell-based; procedure, shortened: as §1
T1 sequence (P48546 whole entry): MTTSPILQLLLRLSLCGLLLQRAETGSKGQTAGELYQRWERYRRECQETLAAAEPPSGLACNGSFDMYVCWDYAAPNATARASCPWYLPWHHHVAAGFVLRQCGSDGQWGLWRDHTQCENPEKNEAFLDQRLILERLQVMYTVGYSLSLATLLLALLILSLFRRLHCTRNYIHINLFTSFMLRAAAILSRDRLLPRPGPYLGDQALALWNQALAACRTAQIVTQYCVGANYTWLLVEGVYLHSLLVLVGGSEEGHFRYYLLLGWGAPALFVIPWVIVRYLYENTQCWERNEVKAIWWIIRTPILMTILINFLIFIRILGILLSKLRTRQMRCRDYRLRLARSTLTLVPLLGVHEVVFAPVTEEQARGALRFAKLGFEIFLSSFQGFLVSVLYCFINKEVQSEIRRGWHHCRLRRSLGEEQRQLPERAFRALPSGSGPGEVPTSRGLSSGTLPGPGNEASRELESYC

[3] = Half life in Sprague-Dawley rat at 2 mg/kg, iv; assay type: ADME, organism-based; design: dose 2 mg/kg, route intravenous; conditions: in vivo
Procedure, shortened: (§2)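 Fasted male Sprague-Dawley rats (~200 g) were given 2 mg/kg iv or 4 mg/kg po. Vehicle: 5% ethanol, 20% propylene glycol, 10% hydroxypropyl-β-cyclodextrin in phosphate buffer pH 7.5-8.0. EDTA blood was taken by heart puncture under CO2 at 5-360 min (iv) or 15-360 min (po). Plasma was analysed by HTLC-MS/MS, with noncompartmental PK analysis.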

[4] = Oral bioavailability in Sprague-Dawley rat at 4 mg/kg; assay type: ADME, organism-based; conditions: in vivo; procedure, shortened: as §2
[5] = molecular target: Glucagon-like peptide 1 receptor (Homo sapiens, UniProt P43220); assay: Binding affinity to human cloned GLP1R expressed in BHK cells; assay type: cell-based; procedure, shortened: as §1
BHK = assay: Selectivity ratio of IC50 for human cloned GluR to IC50 for human cloned GLP1R expressed in BHK cells; assay type: cell-based
Glucagon receptor [6] = molecular target: Glucagon receptor (Rattus norvegicus, UniProt P30082); assay: Binding affinity to GlucR in rat liver membrane; assay type: cell membranes
Procedure, shortened: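 Competitive binding on isolated rat liver membrane preparations, run by the same protocol as the human glucagon receptor binding assay.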

Hepatocyte [7] = assay: Inhibition of glucagon-stimulated glycogenolysis in rat hepatocytes; assay type: functional, cell-based
Procedure, shortened: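 Isolated, cultured primary rat hepatocytes were loaded with glycogen and stimulated with 0.5 nM glucagon plus increasing compound concentrations in medium containing 0.1% HSA. Glucose released into the medium was measured after 60 min, and IC50 was derived.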

Hepatocyte [8] = assay: Inhibition of adrenaline-stimulated glycogenolysis in rat hepatocytes up to 25 uM; assay type: functional, cell-based
Procedure, shortened: (§3)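 Glycogen-loaded cultured primary rat hepatocytes, either unstimulated (basal) or adrenaline-stimulated, in medium with 0.1% HSA. Compounds were tested at concentrations up to 25 µM, and glycogenolysis was read as glucose release.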

Hepatocyte [9] = assay: Inhibition of basal glycogenolysis in rat hepatocytes up to 25 uM; assay type: functional, cell-based; procedure, shortened: as §3
Hepatocyte [10] = assay: Increase in lactate production in rat hepatocytes; assay type: functional, cell-based
Rattus norvegicus = assay: Inhibition of glucagon-stimulated increase in blood glucose levels in iv dosed Sprague-Dawley rat administered 5 mins before glucagon challenge; assay type: functional
Procedure, shortened: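 Nonfasted male Sprague-Dawley rats (200 g) were anaesthetized with sc fentanyl/fluanisone plus midazolam. Compound was given via jugular catheter at 0, 3 or 10 mg/kg, followed 5 min later by iv glucagon 3 µg/kg. Tail-tip blood glucose was sampled at 25 and 5 min before compound and 10 min after glucagon. Response = 10-min value minus mean basal.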

Mus musculus = assay: Reduction of hyperglycemia in leptin-deficient obese type-2 diabetes ob/ob mouse model at 100 mg/kg, po after 6 hrs; assay type: functional, organism-based; design: dose 100 mg/kg
Procedure, shortened: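 Male ob/ob mice (11-13 weeks), selected for highest blood glucose and randomized to matched groups. Dosed 0 or 100 mg/kg by oral gavage in the morning, with food withheld for 6 h. Blood glucose was measured ~1/2 h predose and at 2, 4, 6 and 24 h, expressed as change from baseline.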

[11] = molecular target: T2, Gastric inhibitory polypeptide receptor (Rattus norvegicus, UniProt P43219); assay: Binding affinity to GIPR in rat liver membrane; assay type: cell membranes
T2 sequence (P43219 whole entry): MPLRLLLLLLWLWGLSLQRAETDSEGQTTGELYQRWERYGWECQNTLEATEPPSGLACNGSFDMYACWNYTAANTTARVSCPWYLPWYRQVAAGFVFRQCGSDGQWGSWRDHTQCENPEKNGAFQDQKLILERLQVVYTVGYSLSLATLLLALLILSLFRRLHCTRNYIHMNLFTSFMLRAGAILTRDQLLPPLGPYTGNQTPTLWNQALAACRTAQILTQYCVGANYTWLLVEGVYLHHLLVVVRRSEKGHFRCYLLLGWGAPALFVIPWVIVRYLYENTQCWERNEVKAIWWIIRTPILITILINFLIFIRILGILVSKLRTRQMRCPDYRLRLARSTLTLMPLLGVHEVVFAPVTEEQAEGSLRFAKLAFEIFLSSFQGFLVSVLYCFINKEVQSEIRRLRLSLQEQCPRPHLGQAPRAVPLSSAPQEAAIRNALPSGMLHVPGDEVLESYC

Pancreas = assay: Inhibition of GIP-stimulated insulin secretion in rat pancreas; assay type: functional, tissue-based
Procedure, shortened: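 Isolated perfused rat pancreas: 80 mg/dL glucose at 1-4 min, then 160 mg/dL glucose with compound at 5-50 min, and 500 pM GIP infused at 15-34 min. Portal outflow was collected each minute and insulin measured by radioimmunoassay; n = 4 per group.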

Sequence of Glucagon receptor (Rattus norvegicus, UniProt P30082) (P30082 whole entry): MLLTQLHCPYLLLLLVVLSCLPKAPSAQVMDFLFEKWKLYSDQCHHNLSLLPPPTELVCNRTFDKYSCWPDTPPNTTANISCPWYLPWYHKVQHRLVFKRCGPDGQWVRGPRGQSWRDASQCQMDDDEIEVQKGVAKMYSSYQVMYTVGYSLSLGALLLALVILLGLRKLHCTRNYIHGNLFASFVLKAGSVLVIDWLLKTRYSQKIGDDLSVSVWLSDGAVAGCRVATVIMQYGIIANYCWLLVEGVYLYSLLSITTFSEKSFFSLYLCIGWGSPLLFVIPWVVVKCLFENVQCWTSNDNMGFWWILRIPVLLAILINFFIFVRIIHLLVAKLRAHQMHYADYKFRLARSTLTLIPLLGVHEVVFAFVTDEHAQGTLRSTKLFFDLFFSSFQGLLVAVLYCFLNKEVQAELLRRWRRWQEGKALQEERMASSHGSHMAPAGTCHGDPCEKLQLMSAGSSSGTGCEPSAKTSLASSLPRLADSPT
Sequence of Glucagon receptor (Homo sapiens, UniProt P47871) (P47871 whole entry): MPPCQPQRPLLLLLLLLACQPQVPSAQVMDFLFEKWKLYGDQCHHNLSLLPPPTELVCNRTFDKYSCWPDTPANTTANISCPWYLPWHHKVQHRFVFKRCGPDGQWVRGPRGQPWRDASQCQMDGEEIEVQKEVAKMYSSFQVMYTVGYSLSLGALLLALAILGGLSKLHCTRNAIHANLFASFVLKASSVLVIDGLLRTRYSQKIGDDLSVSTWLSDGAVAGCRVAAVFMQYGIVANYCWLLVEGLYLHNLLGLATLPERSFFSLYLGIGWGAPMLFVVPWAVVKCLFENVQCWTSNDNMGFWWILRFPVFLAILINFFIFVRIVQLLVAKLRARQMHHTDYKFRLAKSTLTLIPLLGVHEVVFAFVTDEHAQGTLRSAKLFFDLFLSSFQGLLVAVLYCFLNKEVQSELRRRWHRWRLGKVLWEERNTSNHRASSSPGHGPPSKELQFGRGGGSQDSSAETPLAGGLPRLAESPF
Sequence of Glucagon-like peptide 1 receptor (P43220 whole entry): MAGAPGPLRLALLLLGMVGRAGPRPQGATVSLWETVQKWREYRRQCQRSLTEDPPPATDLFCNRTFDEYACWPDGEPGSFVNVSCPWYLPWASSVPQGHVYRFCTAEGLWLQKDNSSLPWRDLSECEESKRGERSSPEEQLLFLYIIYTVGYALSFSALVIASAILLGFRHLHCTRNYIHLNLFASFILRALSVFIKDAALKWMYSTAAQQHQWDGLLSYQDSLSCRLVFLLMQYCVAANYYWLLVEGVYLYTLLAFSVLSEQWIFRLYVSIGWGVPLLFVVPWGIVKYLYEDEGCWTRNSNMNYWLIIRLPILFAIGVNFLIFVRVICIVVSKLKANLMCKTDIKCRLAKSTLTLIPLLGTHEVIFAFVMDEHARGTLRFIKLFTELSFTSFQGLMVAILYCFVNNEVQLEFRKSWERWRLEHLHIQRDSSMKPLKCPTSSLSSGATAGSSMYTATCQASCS

SMILES	IC50 (Glucagon receptor [1]) [nM]	IC50 [2] [nM]	IC50 [5] [nM]	other results
O=C(NC[C@@H](O)C(=O)O)c1ccc(CN(C(=O)Nc2cccc(Br)c2)c2ccc(C3CCCCC3)cc2)cc1	8	216		half-life [3]: 72 min; bioavailability [4]: 21%
O=C(NC[C@@H](O)C(=O)O)c1ccc(CN(C(=O)Nc2cc(Cl)cc(Cl)c2)c2ccc(C3=CCCCC3)cc2)cc1	3.9	359	17000	Ratio IC50 (BHK): 4300; half-life [3]: 53 min; bioavailability [4]: 32%; IC50 (Glucagon receptor [6]): 43 nM; IC50 (Hepatocyte [7]): 200 nM; Activity (Hepatocyte [8]): inactive; Activity (Hepatocyte [9]): inactive; Activity (Hepatocyte [10]): Active; Activity (Rattus norvegicus): Dose-dependent effect; minimal effective dose (Rattus norvegicus; read-out: MED): 3 mg/kg; Activity (Mus musculus): Active; IC50 [11]: 501 nM
CC(C)(C)[C@H]1CC[C@H](N(Cc2ccc(C(=O)NC[C@@H](O)C(=O)O)cc2)C(=O)Nc2cc(C(F)(F)F)cc(C(F)(F)F)c2)CC1	8	87	7730	half-life [3]: 41 min; bioavailability [4]: 11%
CC(C)(C)c1cccc(NC(=O)N(Cc2ccc(C(=O)NC[C@@H](O)C(=O)O)cc2)c2ccc(C3CCCCC3)cc2)c1	18	74		
Cc1cc(C)cc(NC(=O)N(Cc2ccc(C(=O)NC[C@@H](O)C(=O)O)cc2)[C@H]2CC[C@H](C(C)(C)C)CC2)c1	27	220		
CSc1cccc(NC(=O)N(Cc2ccc(C(=O)NC[C@@H](O)C(=O)O)cc2)c2ccc(C3CCCCC3)cc2)c1	9	411		half-life [3]: 43 min; bioavailability [4]: 8%
CC(C)(C)[C@H]1CC[C@H](N(Cc2ccc(C(=O)NCCC(=O)O)cc2)C(=O)Nc2cc(C(F)(F)F)cc(C(F)(F)F)c2)CC1	16	93		
CC(C)(C)[C@H]1CC[C@H](N(Cc2ccc(C(=O)NC[C@H](O)C(=O)O)cc2)C(=O)Nc2cc(C(F)(F)F)cc(C(F)(F)F)c2)CC1	82	373	4880	
N#Cc1ccc(NC(=O)N(Cc2ccc(C(=O)NC[C@@H](O)C(=O)O)cc2)c2ccc(C3CCCCC3)cc2)cc1C(F)(F)F	9	198		
CC(C)(C)C1CCC(N(Cc2ccc(C(=O)NCCC(=O)O)cc2)C(=O)Nc2ccc(OC(F)(F)F)cc2)CC1 (stereo not given)	23.4	28.3	2540	IC50 (Glucagon receptor [6]): 23 nM; IC50 [11]: 42 nM; Activity (Pancreas): Active
Cc1cc(NC(=O)N(Cc2ccc(C(=O)NC[C@@H](O)C(=O)O)cc2)[C@H]2CC[C@H](C(C)(C)C)CC2)cc(C(F)(F)F)c1	10	98		
O=C(NC[C@@H](O)C(=O)O)c1ccc(CN(C(=O)Nc2cccc(Cl)c2)c2ccc(C3=CCCCC3)cc2)cc1	14	406		

Continued, in another order:

IC50 (Glucagon receptor [1]) [nM]	IC50 [2] [nM]	IC50 [5] [nM]	SMILES	other results
36	38	10800	CC(C)(C)c1ccc(N(Cc2ccc(C(=O)NCCC(=O)O)cc2)C(=O)Nc2ccc(OC(F)(F)F)cc2)cc1	
9	145		COc1cc(NC(=O)N(Cc2ccc(C(=O)NC[C@@H](O)C(=O)O)cc2)c2ccc(C3CCCCC3)cc2)cc(C(F)(F)F)c1	
12	64	5000	O=C(O)CCNC(=O)c1ccc(CN(C(=O)Nc2cc(Cl)cc(Cl)c2)c2ccc(C3=CCCCC3)cc2)cc1	Ratio IC50 (BHK): 400; IC50 (Glucagon receptor [6]): 36 nM; IC50 (Hepatocyte [7]): 820 nM; Activity (Hepatocyte [8]): inactive; Activity (Hepatocyte [9]): inactive; Activity (Hepatocyte [10]): Active; IC50 [11]: 216 nM; Activity (Pancreas): Active
14	279		COc1cc(NC(=O)N(Cc2ccc(C(=O)NC[C@@H](O)C(=O)O)cc2)c2ccc(C3=CCCCC3)cc2)cc(C(F)(F)F)c1	half-life [3]: 53 min; bioavailability [4]: 7%
166	1390		O=C(NC[C@@H](O)C(=O)O)c1ccc(CN(C(=O)Nc2ccccc2)c2ccc(C3=CCCCC3)cc2)cc1	
55	315		CC(C)(C)c1ccc(N(Cc2ccc(C(=O)NCC(O)C(=O)O)cc2)C(=O)Nc2ccc(OC(F)(F)F)cc2)cc1 (racemic)	
51	445	9320	O=C(NC[C@H](O)C(=O)O)c1ccc(CN(C(=O)Nc2cc(Cl)cc(Cl)c2)c2ccc(C3=CCCCC3)cc2)cc1	
693	3020	21800	CO[C@H](CNC(=O)c1ccc(CN(C(=O)Nc2cc(Cl)cc(Cl)c2)c2ccc(C3=CCCCC3)cc2)cc1)C(=O)O	
7	380		O=C(NC[C@@H](O)C(=O)O)c1ccc(CN(C(=O)Nc2cc(Br)cc(C(F)(F)F)c2)c2ccc(C3=CCCCC3)cc2)cc1	half-life [3]: 46 min; bioavailability [4]: 14%
14	701		O=C(NCC(O)C(=O)O)c1ccc(CN(C(=O)Nc2cc(Cl)cc(Cl)c2)c2ccc(C3=CCCCC3)cc2)cc1 (racemic)	
6	83		O=C(NC[C@@H](O)C(=O)O)c1ccc(CN(C(=O)Nc2ccc3c(c2)C(F)(F)OC(F)(F)O3)c2ccc(C3=CCCCC3)cc2)cc1	
5	497		CS(=O)(=O)c1cc(NC(=O)N(Cc2ccc(C(=O)NC[C@@H](O)C(=O)O)cc2)c2ccc(C3=CCCCC3)cc2)ccc1OC(F)(F)F	half-life [3]: 55 min; bioavailability [4]: 10%
6	12		O=C(NC[C@@H](O)C(=O)O)c1ccc(CN(C(=O)Nc2ccc(SC(F)(F)F)cc2)c2ccc(C3CCCCC3)cc2)cc1	
4	93		O=C(NC[C@@H](O)C(=O)O)c1ccc(CN(C(=O)Nc2cc(Cl)cc(Cl)c2)c2ccc(C3CCCCC3)cc2)cc1	
